Consider seven compounds from article PMC5553891 (Neurochemistry international, 2013).

Experiment [1] addresses T1, dSERT (Drosophila melanogaster, UniProt P51905).
T1 sequence (P51905 1-622): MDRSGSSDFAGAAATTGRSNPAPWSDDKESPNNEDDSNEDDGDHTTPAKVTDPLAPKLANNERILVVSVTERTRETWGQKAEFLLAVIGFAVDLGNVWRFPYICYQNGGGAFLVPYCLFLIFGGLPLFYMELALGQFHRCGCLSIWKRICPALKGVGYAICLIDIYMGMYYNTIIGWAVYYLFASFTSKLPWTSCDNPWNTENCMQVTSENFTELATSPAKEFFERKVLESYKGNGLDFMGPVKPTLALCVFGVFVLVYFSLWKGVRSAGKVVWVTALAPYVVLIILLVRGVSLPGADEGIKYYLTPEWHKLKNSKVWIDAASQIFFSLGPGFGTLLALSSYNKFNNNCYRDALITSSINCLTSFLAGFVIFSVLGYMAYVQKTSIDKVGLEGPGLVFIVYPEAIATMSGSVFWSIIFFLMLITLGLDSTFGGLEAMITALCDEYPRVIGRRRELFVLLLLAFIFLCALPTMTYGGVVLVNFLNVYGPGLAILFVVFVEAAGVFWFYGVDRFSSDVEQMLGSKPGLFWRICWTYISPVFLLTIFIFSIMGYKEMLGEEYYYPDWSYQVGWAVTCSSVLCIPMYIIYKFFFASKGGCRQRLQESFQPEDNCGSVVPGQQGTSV
In words: two-electrode voltage clamp of 5-HT-induced current in Xenopus oocytes. Format: cell-based. Conditions: 10 μM 5-HT, ND96, −50 mV, room temperature.

In experiment [2] the target is T1, dSERT. In words: inhibition of [3H]5-HT uptake in Xenopus oocytes. In kind it is cell-based. An outline of the steps: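 Xenopus oocytes: defolliculated in collagenase A, kept at 18°C in supplemented ND96, injected with 50 ng dSERT cRNA, used 2–4 days later. Uptake ran 20 min in ND96 with 200 nM [3H]5-HT plus increasing competitor. Stopped by removal and six ND96 washes; SDS-solubilised at 60°C, 2 h; scintillation counted. Uninjected same-batch oocytes subtracted; normalised to no-drug control; one-site competition fit.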

Setting [3] is: read-out: Ki (μM ± SEM) / dSERT, 200 nM [3H]5-HT, 20 min, ND96.

Like-named read-outs stand apart in the source and are kept apart here.

Regarding `CCN(CC)Cc1cc(Nc2ccnc3cc(Cl)ccc23)ccc1O` [Amodiaquin], the “% inhibition of I5HT at 100 μM” value at dSERT [1] is reported as “amodiaquin, which did not impact 5-HT uptake, was as affective as quinine”.
Take `CCN(CC)CCCC(C)Nc1ccnc2cc(Cl)ccc12` (stereo not shown) [Chloroquine]: the “% inhibition of I5HT at 100 μM” value at dSERT [1] was “quinidine > cinchonine > quinacrine > chloroquine > quinine = amodiaquin = cinchonidine”.
Turning to `C=C[C@H]1CN2CC[C@H]1C[C@H]2[C@H](O)c1ccnc2ccccc12` [Cinchonidine], the Ki at dSERT [2] (setting [3]) was found to be 330 ± 19 µM.
`C=C[C@H]1C[N@@]2CC[C@H]1C[C@@H]2[C@@H](O)c1ccnc2ccccc12` [Cinchonine]: the Ki on dSERT [2] (setting [3]) was determined as 6.4 ± 0.05 µM.
At dSERT [2], `C=C[C@H]1C[N@@]2CC[C@H]1C[C@@H]2[C@@H](O)c1ccnc2ccc(OC)cc12` [Quinidine] registered a Ki of 1.8 ± 0.11 µM.
Consider `C=C[C@H]1C[N@@]2CC[C@H]1C[C@H]2[C@H](O)c1ccnc2ccc(OC)cc12` [Quinine], for which the Ki on dSERT [2] is 102 ± 24 µM.
Turning to `CCN(CC)CCCC(C)Nc1c2ccc(Cl)cc2nc2ccc(OC)cc12` (stereo not shown) [quinacrine], the “% inhibition of I5HT at 100 μM” value at dSERT [1] was “quinidine > cinchonine > quinacrine > chloroquine > quinine = amodiaquin = cinchonidine”.
